Data as given in PMC4739781 (Journal of materials chemistry. B, Materials for biology …, 2015).
Like-named read-outs stand apart in the source and are kept apart here. Each block holds one compound with its values, some of them ahead of it.

Columns and labels:
[1] = Ru complex release from PEG-ASP CNAs by dialysis under sink conditions; format: physicochemical; conditions: for Release (%) in the primary phase: two-phase fit
Outline: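 Triplicate dialysis under sink conditions. Loaded CNAs at 100 μg/mL complex in diH2O, either irradiated 3 hrs (200 W, λ>400 nm, 120 J/cm²) or kept dark, in 10,000 MWCO cassettes. Dialysed at 37 °C in the dark against 5 L PBS or 10 mM phosphate buffer without NaCl (pH 6.0 or 7.4). Free complex served as control. Cassette contents were sampled over 0–48 hrs and read by MLCT-peak absorbance. Data were fitted by one-phase exponential regression, or two-phase where that fit better.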

[2] = test system: A549 human lung adenocarcinoma cells; experiment: A549 cell cytotoxicity in the dark and after irradiation; format: cell-based; conditions: for Phototoxicity Index, PI: ratio of the dark and light A549 EC50 values
Outline: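 A549 cells kept in DMEM with 10% FBS and 1% pen-strep at 37 °C, 5% CO2, below 70% confluence. Seeded at 1,500 cells/well in opti-MEM with 1% serum supreme and 1% pen-strep, then held 6 hrs. Free or CNA-loaded complex was added (0–300 μM or 0–20 μM) in the dark for 18 h. Cells were then irradiated (410 W projector, λ>400 nm filter, 30 sec pulses with 30 sec gaps, 5 min total) or kept dark, and held 72 hrs. Resazurin 73.3 μM for 4 hrs; fluorescence ex 560/em 590 nm; triplicate. PI is dark EC50 over light EC50.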

[3] = log P by shake flask method; format: physicochemical; conditions: Dark (protected from light)
Outline: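 Shake flask method in triplicate, using n-octanol and diH2O mutually pre-saturated (4:1 mixtures, 24 hrs). Protected from light, complex at 200 μM (100 μM for the less water-soluble one) in diH2O was mixed 1:1 with n-octanol (1 mL total). Samples were shaken 10 min and centrifuged at 17,000 × g for 30 sec. Both phases were read by absorbance at the MLCT peak. Photoactivated samples were first irradiated 30 min (20 J/cm², λ>400 nm filter).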

[4] = Ru complex loading in PEG-ASP CNAs by UV/Vis absorption at MLCT peak; format: physicochemical; conditions: maximum theoretical loading 25 wt %
Outline: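 PEG-ASP(Na⁺) CNAs and Ru complex (theoretical maximum loading 25%) were dissolved in anhydrous DMSO and incubated overnight at room temperature, protected from light. Unbound complex was removed by dialysis (6,000–8,000 MWCO) against diH2O, changed twice daily for 3 days. The product was lyophilized. Loading was quantified by UV/Vis absorbance at each complex's MLCT peak.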

A549 cells = experiment: A549 cytotoxicity with exposure limited to 8 hrs, wash, then irradiation; format: cell-based, human; conditions: irradiation λ>400 nm, 72 hrs
Outline: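 Free or CNA-entrapped complex was incubated with A549 cells for 8 hrs. Extracellular compound was washed off with fresh media. Cells were irradiated (λ>400 nm), incubated 72 hrs, and viability was read as in the standard assay: 73.3 μM resazurin for 4 hrs, fluorescence ex 560/em 590 nm.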

[5] = Ru complex photoactivation; format: physicochemical; conditions: after 30 min irradiation (200 W, λ>400 nm)
Outline: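 Free or CNA-loaded complex in PBS, in a 1 cm quartz cuvette 18 in from a 200 W projector with λ>400 nm cutoff filter. UV/Vis absorbance change was recorded over irradiation time. Photoactivation t1/2 (time for half the spectral change) was obtained by non-linear exponential regression.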

pUC19 plasmid DNA = experiment: DNA agarose gel electrophoresis; format: biochemical
[6] = air-equilibrated D2O at room temperature; cited from earlier work
[7] = read-out: EC50 Dark, A549, protected from light, 72 hrs
[8] = read-out: EC50 Light, A549, 5 min light irradiation (λ>400 nm), 72 hrs

Release (%) from PEG-ASP CNAs ([1]; Photoactivated, PBS (100 mM NaCl), pH 7.4, 37 °C): 77.7%
Release (%) from PEG-ASP CNAs ([1]; Photoactivated, phosphate buffer 0 mM NaCl, pH 7.4, 37 °C): 65.8%
Compound: O.O.[Cl-].[Cl-].[Ru+2].c1ccc(-c2ccccn2)nc1.c1ccc(-c2ccccn2)nc1 [photoactivated 1, [Ru(bpy)2(H2O)2]Cl2]

Compound: N.N.[Cl][Pt][Cl] [cisplatin, reference compound]
Phototoxicity Index, PI [2]: 1
EC50 [2, 7]: 2.5 ± 0.6 µM
EC50 [2, 8]: 2.5 ± 0.6 µM

log P [3]: 1.80 ± 0.02
loading efficiency in PEG-ASP CNAs [4]: 88%
weight % of Ru complex in loaded PEG-ASP CNAs [4]: 22 wt %
Release (%) from PEG-ASP CNAs ([1]; Dark, PBS (100 mM NaCl), pH 7.4, 37 °C): 37.0%
Release (%) from PEG-ASP CNAs (total) ([1]; Dark, phosphate buffer 0 mM NaCl, pH 6.0, 37 °C): 46.4%
Release (%) in the primary phase ([1]; Dark, phosphate buffer 0 mM NaCl, pH 6.0): 45.0%
Release (%) from PEG-ASP CNAs (total) ([1]; Dark, phosphate buffer 0 mM NaCl, pH 7.4, 37 °C): 51.9%
Release (%) in the primary phase ([1]; Dark, phosphate buffer 0 mM NaCl, pH 7.4): 45.2%
amount released from PEG-ASP CNAs after 18 hrs ([1]; after 18 hrs, dark): approximately 20%
photo-stability: change of UV/Vis absorbance spectrum [5]: did not change
EC50 (pUC19 plasmid DNA; read-out: DNA interaction EC50 (DNA precipitation), protected from light, 40 μg/mL pUC19, 10 mM PB pH 7.4): 31.3 to 62.5 µM
EC50 (pUC19 plasmid DNA; read-out: DNA interaction EC50 (single strand DNA breaks), after photoactivation (40 J/cm^2, λ>400 nm), 40 μg/mL pUC19): 15.6 to 31.3 µM
Compound: [Cl-].[Cl-].[Ru+2].c1ccc(-c2ccnc3c2ccc2c(-c4ccccc4)ccnc23)cc1.c1ccc(-c2ccnc3c2ccc2c(-c4ccccc4)ccnc23)cc1.c1ccc(-c2ccnc3c2ccc2c(-c4ccccc4)ccnc23)cc1 [compound 3, [Ru(dip)3]Cl2]
potency when cells were washed after an 8 hr exposure time (A549 cells): remained potent
Phototoxicity Index, PI [2]: >6
EC50 [2, 7]: 0.6 ± 1.1 µM
EC50 [2, 8]: 0.1 µM
singlet oxygen generation ΦΔ [6]: 0.42

Compound: Cc1cccc(-c2cccc(C)n2)n1 [dmbpy, 6,6′-dimethyl-2,2′-bipyridine]
EC50 ([2]; Homo sapiens, A549, read-out: EC50 (ejected ligand cytotoxicity)): 80 µM
